The source made the active and inactive calls. The rule behind the calls is not given here.

Activity, Ratio and Stability data for ten compounds are collected here from ChEMBL document CHEMBL3621156, “Discovery of Novel Isatin-Based p53 Inducers” (ACS Med Chem Lett, 2015).

Series [1] relates to U2OS. Nature of the series: Activation of p53 in human U2OS cells assessed as increase of MDM2 expression at 2.5 uM after 12 hrs by Western blotting. It is filed as cell-based. In general terms: Immunoblotting shows a protein as a band on a membrane.
Series [2] relates to U2OS. Nature of the series: Activation of p53 in human U2OS cells expressing EGFP assessed as increase of EGFP expression at 2.5 uM after 48 hrs relative to Nutlin-3. It is filed as cell-based. In short, it runs like this: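 U2OS-pLV cells carrying an integrated p53-responsive EGFP reporter; compounds at 2.5 μM for 48 h. Read-out is the percentage of EGFP-positive cells, counted by high-content screening. The value is the ratio to the response with Nutlin-3, which is set as 1.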

Series [3] has as its system U2OS. Nature of the series: Cytotoxicity against human U2OS cells expressing p53 assessed as number of cells by Hoechst stain staining relative to Nutlin-3. It is filed as functional. In short, it runs like this:
(§1)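 p53+ and p53− cells treated, then Hoechst-stained; surviving cells counted. The value is the ratio of compound effect to Nutlin-3 effect, which is set as 1.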

In series [4] the test system is U2OS. The experiment in a line: Cytotoxicity against human p53 deficient U2OS cells assessed as number of cells by Hoechst stain staining relative to Nutlin-3. Type of series: functional. In short, it runs like this:
as §1

Series [5] concerns the target Cellular tumor antigen p53 (Homo sapiens) (UniProt P04637). The experiment in a line: Stabilization of p53 in human U2OS cells assessed as intracellular p53 level at 0.5 uM after 12 hrs by Western blotting. Type of series: cell-based.
The test system of series [6] is U2OS. The experiment in a line: Activation of p53 in human U2OS cells assessed as increase of MDM2 expression at 0.5 uM after 12 hrs by Western blotting. It is filed as cell-based.
The nature of series [7]: Chemical stability of the compound assessed as compound hydrolysis at 50 uM in HEPES buffer incubated for 12 hrs at pH 7.5 at 37 degC by UV-visible spectrometry. Type of series: physicochemical. The conditions noted are these: pH 7.5, 12 h. The essentials: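 Hydrolysis followed by UV−vis spectrometry after incubation for 12 h at pH 7.5 and 37 °C.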
A short description of series [8]: Chemical stability of the compound assessed as compound hydrolysis at 50 uM in Opti-Mem solution incubated for 12 hrs at pH 7.5 at 37 degC by UV-visible spectrometry. Type of series: physicochemical. The conditions noted are these: buffer, pH 7.5, 12 h.

Cellular tumor antigen p53 (Homo sapiens), sequence (P04637 whole entry, looked up): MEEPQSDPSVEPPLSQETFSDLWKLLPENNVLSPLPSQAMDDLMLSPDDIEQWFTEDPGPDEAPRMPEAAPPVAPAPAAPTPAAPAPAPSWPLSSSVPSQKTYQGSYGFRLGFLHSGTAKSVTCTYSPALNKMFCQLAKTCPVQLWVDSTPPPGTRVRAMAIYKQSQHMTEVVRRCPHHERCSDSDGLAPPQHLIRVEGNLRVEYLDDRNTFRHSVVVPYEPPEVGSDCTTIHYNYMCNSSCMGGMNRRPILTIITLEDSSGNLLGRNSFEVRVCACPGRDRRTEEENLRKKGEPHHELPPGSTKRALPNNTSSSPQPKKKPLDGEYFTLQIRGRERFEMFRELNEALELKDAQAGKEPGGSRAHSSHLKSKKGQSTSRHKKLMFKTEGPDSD

As for `COc1ccc(C2=N[C@@H](c3ccc(Cl)cc3)[C@@H](c3ccc(Cl)cc3)N2C(=O)N2CCNC(=O)C2)c(OC(C)C)c1`, the result in series [1] was inactive.

Regarding `C[C@H](NC(=O)c1ccc(/N=C2\C(=O)N(CN3CCN(Cc4ccccc4)CC3)c3ccccc32)cc1)c1ccccc1`, the Ratio in series [2] was found to be 8.7; in series [3] it was 0.04; in series [4], 0.27.

For the compound `O=C(NCc1ccccc1)c1ccc(/N=C2\C(=O)N(CN3CCN(c4ccccc4F)CC3)c3ccccc32)cc1`, the Ratio amounted to 3.6 in series [2], 0.11 in series [3] and 0.24 in series [4].

Take `COc1cccc2c1C(=O)c1c(O)c3c(c(O)c1C2=O)C[C@@](O)(C(=O)CO)C[C@@H]3O[C@H]1C[C@H](N)[C@H](O)[C@H](C)O1`: in series [5], the outcome was Active. Moreover, the result in series [6] was inactive.

Consider `O=C(NCc1ccccc1)c1ccc(/N=C2\C(=O)N(CN3CCC(Cc4ccccc4)CC3)c3ccccc32)cc1`, for which the Ratio is 4.9 in series [2], 0.14 in series [3] and 0.32 in series [4].

Turning to `O=C(NCc1ccccc1)c1ccc(/N=C2\C(=O)N(CN3CCN(Cc4ccccc4)CC3)c3ccccc32)cc1`, the Ratio was found to be 4.2 in series [2], 0.1 in series [3] and 0.19 in series [4].

For the compound `O=C1C(=O)N(CN2CCN(c3ccccc3)CC2)c2ccccc21`, the Stability result in series [7] and in series [8] was “Unstable” in each case.

As to `O=C1Nc2ccccc2/C1=N/c1ccc(C(=O)NCc2ccccc2)cc1`, the Stability entry in series [7] and in series [8] was “Unstable” in each case.

On to `CN(Cc1ccccc1)CN1C(=O)/C(=N\c2ccc(C(=O)NCc3ccccc3)cc2)c2ccccc21`, for which the Ratio in series [2] amounted to 3.1; in series [3] it was 0.14; in series [4], 0.41.

As for `O=C(NCc1ccccc1)c1ccc(/N=C2\C(=O)N(CN3CCN(c4ccccc4)CC3)c3ccccc32)cc1`, the results for the Ratio in series [2], in series [3] and in series [4] were 3.9, 0.22 and 0.4, respectively. The outcome in series [1] was inactive.
